TRPC6 act = activators of mouse TRPC6 channel; AID 2550; B-score at 10 µM; Q61143; HEK293-TRPC6 membrane potential dye fluorescence; active compounds read high; 310,000 tested, 0.13% active;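 active means B-score of the integrated fluorescence ratio above library mean plus 3 SD, and starting fluorescence ratio within library mean plus 5 SD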;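 further: higher score means more depolarization so channel activation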
TRPC4 block = blocks the mouse TRPC4 cation channel | Q9QUQ5 | HEK293 TRPC4beta/mu-opioid, DAMGO-evoked Fluo4 calcium flux; active compounds read low | B-score at 10 µM | 300,000 tested, 0.39% active | AID 2247;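 active means B-score over 3 SD under the library average, no early fluorescence shift, positive overall ratio signal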
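test system = HEK293 cells with stable TRPC4beta plus mu-opioid receptor expression | detection = Fluo4 Ca2+ flux fluorescence | read-out = integrated fluorescence ratio relative to baseline, converted to per-well B score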
TRPC4 act = activators of mouse TRPC4 channel. 310,000 tested, 0.49% active. Q9QUQ5. B-score at 10 µM. HEK293 TRPC4beta/mu-opioid, Fluo4 calcium fluorescence; active compounds read high;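 active means B-score above 5 SD of library B-scores, and initial fluorescence ratio not above library mean plus 5 SD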;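 further: positive B-score marks a calcium rise read as TRPC4 activation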
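Material: TRPC4beta and mu-opioid receptor HEK293 stable cells | Incubation: 45 min room-temperature Fluo4 loading, 110 s read | Detection: Kinetic Fluo4 calcium fluorescence | Measure: Integrated baseline-normalised fluorescence ratio, converted to per-well B score | Benchmarks: Low control buffer alone, high control maximal DAMGO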
TRPC6 inh = mouse TRPC6 channel inhibition; Q61143; HEK293-TRPC6, membrane potential dye, ACh-evoked depolarization; active compounds read low; B-score at 10 µM; 310,000 tested, 1.1% active; AID 2553;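 active means B-score under library mean minus 3 SD, initial fluorescence not abnormally high, positive integrated signal ratio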;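 further: B-score derived from integrated fluorescence ratio over the kinetic read; more negative B-score means stronger inhibition of depolarization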
TRPC4 potent = allosterically enhances the mouse TRPC4 cation channel; Q9QUQ5; HEK293 TRPC4beta/mu-opioid, DAMGO EC20, Fluo-4 Ca2+ flux; active compounds read high; B-score at 10 µM; 310,000 tested, 0.42% active; AID 2227;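 active means B-score of calcium response area above 5 SD of library B-scores, with initial fluorescence ratio within 5 SD of library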;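 further: B-score of integrated fluorescence ratio over time as area under calcium response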
The depositor's hits bear a star; i = inactive. The list is not random: actives were taken first. Their share in the collection is about 2.3%.

SMILES | TRPC6 act | TRPC4 block | TRPC4 act | TRPC6 inh | TRPC4 potent
O=C(N/N=C/c1ccc([N+](=O)[O-])s1)c1ccccc1Br | i | i | i | i | i
Cc1nc(N2CCN(C)CC2)c2c3c(sc2n1)CCCC3 | i | i | i | -5.4* | i
CCC1CCCCN1Cc1nc2c(c(=O)n(C)c(=O)n2C)n1Cc1ccccc1 (centres undefined) | i | -6* | i | i | i
CN1CCN(CCCNC(=O)c2cc3c(-c4ccc(Cl)cc4)nn(C)c3s2)CC1 | i | i | i | i | 11*
Cc1ccc(N2CCN(c3ccc(C)cc3)C2c2cccnc2)cc1 | i | i | i | i | i
C[C@]12CCC(=O)C=C1C=C[C@@H]1[C@@H]2CC[C@@]2(C)[C@H]1CC[C@@]21CCC(=O)O1 | i | i | i | i | i
COc1cccc(CNCc2ccco2)c1O | i | i | i | i | i
CCOC(=O)C(=NC1CCS(=O)(=O)C1)NNc1ccccc1Cl (centres undefined) | i | i | i | i | 47*
Cc1csc(NC(=O)CS(=O)(=O)Cc2ccccc2)n1 | i | i | i | i | i
O=c1oc2ccccc2c(Nc2ccccc2)c1CN1CCCCC1 | i | -7* | i | i | i
Cc1[nH]c2ccc(C(=O)OC(C)C(=O)N(C)c3ccccc3)cc2c1C (centres undefined) | i | -7* | i | i | i
COC(=O)c1sccc1NC(=O)c1ccc(C#N)cc1 | i | i | i | -5* | i
CCOc1ccccc1NC(=O)CN(c1ccc(OC)cc1)S(=O)(=O)c1c(C)[nH]c(=O)[nH]c1=O | i | i | i | i | 20*
COc1ccc(CCNC(=O)C2CC=CCC2C(=O)O)cc1 (centres undefined) | i | i | i | i | 12*
CN1/C(=C\C(=O)C[n+]2ccc3ccccc3c2)C(C)(C)c2ccccc21 | i | -6* | i | i | i
O=C(Nc1c2c(nn1-c1ccc(F)cc1)CS(=O)(=O)C2)c1ccc(S(=O)(=O)N2CCOCC2)cc1 | i | i | i | i | i
COc1ccc(CN2CCN(Cc3ccccc3F)CC2)c(OC)c1 | i | -5* | i | i | i
CCOC(=O)N1CCN(C(=O)COC(=O)c2oc3ccc(OC)cc3c2C)CC1 | i | i | i | i | i
Cc1ccc(S(=O)(=O)N2CCN3CCCC3C2)cc1 (centres undefined) | i | i | i | i | i
Cc1csc2c(N3CCN(C(=O)Nc4ccccc4)CC3)ncnc12 | i | i | 185* | i | i
O=C(NCc1ccccc1F)C1CCCN1C(=O)Nc1ccccc1 (centres undefined) | i | i | i | i | i
C=CCn1cnc2scc(-c3ccc(CC)cc3)c2c1=O | i | -6* | i | i | i
O=C(Cn1nc(Cc2cccnc2)c2ccccc2c1=O)Nc1ccccc1F | i | i | i | i | i
CCN1CCN(C(c2cccs2)C(C)NC(=O)C(=O)N2CCCCC2)CC1 (centres undefined) | i | i | i | i | i
COc1cc(C=O)ccc1OCC(=O)Nc1ccc2c(c1)OCO2 | i | i | i | i | i
SMILES | TRPC6 act | TRPC4 block | TRPC4 act | TRPC6 inh | TRPC4 potent
CN(C)C(CNC(=O)c1ccc2ccccc2n1)c1ccccc1 (centres undefined) | i | i | 100* | i | i
Cc1ccc(Nc2c(-c3ccc(C)o3)nc3ncccn23)cc1 | i | i | i | i | i
CCc1ccc(C(=O)C(C)OC(=O)C2COc3ccccc3O2)cc1 (centres undefined) | i | i | i | i | i
CC1CCc2cc(F)ccc2N1C(=O)C1(C)CC1(Cl)Cl (centres undefined) | i | i | i | i | i
COc1ccc(N2CCN(c3cc(C)c4ccc(C)cc4n3)CC2)cc1 | i | i | i | i | 12*
N#C/C(=C\c1c(N2CCN(c3ccccc3)CC2)nc2ccccn2c1=O)C(N)=O | i | i | i | i | i
Cc1ccccc1C(=O)Nc1ccc(C(=O)N/N=C/c2ccncc2)cc1 | i | -6* | i | i | i
S=C(Nc1ccccc1)Nc1cc(Cl)ccc1Oc1ccccc1 | i | -6* | i | i | i
COc1ccc(Nc2nc(NN)nc(Nc3ccc(OC)cc3)n2)cc1 | i | i | i | i | i
O=C(NCCCN1CCN(c2cccc(Cl)c2)CC1)C1CCC(=O)N1Cc1ccccc1Cl (centres undefined) | i | -6* | i | i | i
NNC(=O)c1nc(-c2ccccc2)cc(-c2ccccc2)n1 | i | i | i | i | i
COc1ccc(NC(=O)C(NS(=O)(=O)c2cccs2)C(C)C)cc1Cl (centres undefined) | i | i | i | i | i
CCc1ccccc1Nc1nc2ccccc2[nH]1 | i | -5* | i | i | i
CCN(CC)CCN1C(=O)c2ccccc2NC1c1ccc(F)cc1 (centres undefined) | i | i | i | i | i
CCCCOc1ccc(C(=O)NCC(=O)NCC(c2ccc(OC)cc2)N2CCCC2)cc1 (centres undefined) | i | i | i | i | 14*
CCOc1cc(/C=C2\C(=N)N3N=CSC3=NC2=O)ccc1OS(=O)(=O)c1ccccc1 | i | -6* | i | i | i
NCCCCCc1nnc(SCC(=O)Nc2cccc(Cl)c2)o1 | i | i | i | i | i
COc1cccc(OC)c1C(=O)NC(C)C12CC3CC(CC(C3)C1)C2 (centres undefined) | i | i | i | i | i
CC(C)NS(=O)(=O)c1ccc(NC(=O)C(C)Oc2ccc(C(=O)c3ccccc3)cc2)cc1 (centres undefined) | i | i | i | i | 44*
CN(C)C(CNc1ncnc2sc3c(c12)CCCC3)c1ccco1 (centres undefined) | i | i | 121* | i | i
O=c1c2c(-c3ccccc3)csc2ncn1/N=C/c1cccc([N+](=O)[O-])c1O | i | -8* | 68* | i | i
CCn1c(=O)[nH]c(=O)c2c(N)c(C(=O)c3cc(F)ccc3F)sc21 | i | i | i | i | 10*
Cc1nc(C(=O)N2CCC(n3nccc3NC(=O)Nc3ccccc3Cl)CC2)cs1 | i | i | i | i | i

Screening results as filed in PubChem BioAssay.
